Most compounds without a hit are left out; they make up all but 2.3% or so of the library.
TRPC4 potent – allosteric potentiators of mouse TRPC4 channel. Q9QUQ5. HEK293 TRPC4beta/mu-opioid, DAMGO EC20, Fluo-4 Ca2+ flux; active compounds read high. B-score at 10 µM. 310,000 compounds, 0.42% hits. AID 2227;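 active = B-score of calcium response area above 5 SD of library B-scores, with initial fluorescence ratio within 5 SD of library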;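 also: B-score of integrated fluorescence ratio over time as area under calcium response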
TRPC6 act – activators of mouse TRPC6 channel. Q61143. HEK293-TRPC6 membrane potential dye fluorescence; active compounds read high. B-score at 10 µM. 310,000 compounds, 0.13% hits;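 active = B-score of the integrated fluorescence ratio above library mean plus 3 SD, and starting fluorescence ratio within library mean plus 5 SD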;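 also: higher score means more depolarization so channel activation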
Target sequence (Q61143 whole entry, looked up): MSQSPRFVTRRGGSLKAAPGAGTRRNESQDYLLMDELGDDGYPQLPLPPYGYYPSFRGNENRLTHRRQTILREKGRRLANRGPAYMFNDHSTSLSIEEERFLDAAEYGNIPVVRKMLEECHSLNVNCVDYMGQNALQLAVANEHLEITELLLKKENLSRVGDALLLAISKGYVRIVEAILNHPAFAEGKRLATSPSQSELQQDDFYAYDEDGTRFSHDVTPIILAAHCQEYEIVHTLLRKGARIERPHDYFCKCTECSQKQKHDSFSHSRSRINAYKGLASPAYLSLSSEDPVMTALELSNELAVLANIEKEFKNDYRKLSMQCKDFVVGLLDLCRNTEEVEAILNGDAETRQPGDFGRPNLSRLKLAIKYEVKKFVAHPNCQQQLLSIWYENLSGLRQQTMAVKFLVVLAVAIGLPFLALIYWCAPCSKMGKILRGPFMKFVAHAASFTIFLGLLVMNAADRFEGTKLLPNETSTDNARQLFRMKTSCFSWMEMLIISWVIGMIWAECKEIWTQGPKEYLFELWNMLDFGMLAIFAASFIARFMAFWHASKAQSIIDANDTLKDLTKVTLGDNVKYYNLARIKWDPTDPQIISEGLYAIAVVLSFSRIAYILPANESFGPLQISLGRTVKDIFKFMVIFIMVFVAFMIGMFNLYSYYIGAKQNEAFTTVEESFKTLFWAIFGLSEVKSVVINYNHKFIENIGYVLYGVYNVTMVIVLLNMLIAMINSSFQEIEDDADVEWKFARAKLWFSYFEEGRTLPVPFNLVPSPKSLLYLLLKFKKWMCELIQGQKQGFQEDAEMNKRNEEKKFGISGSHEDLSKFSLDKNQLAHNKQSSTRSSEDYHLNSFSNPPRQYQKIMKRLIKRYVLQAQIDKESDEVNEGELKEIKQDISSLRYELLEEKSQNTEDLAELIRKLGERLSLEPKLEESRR
TRPC4 block – TRPC4 (mouse) channel inhibition | 300,000 compounds, 0.39% hits | HEK293 TRPC4beta/mu-opioid, DAMGO-evoked Fluo4 calcium flux; active compounds read low | B-score at 10 µM | AID 2247 | Q9QUQ5;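 active = B-score over 3 SD under the library average, no early fluorescence shift, positive overall ratio signal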
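Material: HEK293 cells with stable TRPC4beta plus mu-opioid receptor expression; probe or stimulus: DAMGO in two steps, submaximal then maximal; technique: Fluo4 calcium fluorescence by kinetic imaging, 5 s 1 Hz baseline; measure: integrated fluorescence ratio relative to baseline, converted to per-well B score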
TRPC6 inhibitor – blocks the mouse TRPC6 cation channel | Q61143 | B-score at 10 µM | AID 2553 | 310,000 compounds, 1.1% hits | HEK293-TRPC6, membrane potential dye, ACh-evoked depolarization; active compounds read low;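 active = B-score under library mean minus 3 SD, initial fluorescence not abnormally high, positive integrated signal ratio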;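 also: B-score derived from integrated fluorescence ratio over the kinetic read; more negative B-score means stronger inhibition of depolarization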
TRPC4 agonist – TRPC4 (mouse) channel activation; HEK293 TRPC4beta/mu-opioid, Fluo4 calcium fluorescence; active compounds read high; 310,000 compounds, 0.49% hits; Q9QUQ5; B-score at 10 µM;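 active = B-score above 5 SD of library B-scores, and initial fluorescence ratio not above library mean plus 5 SD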;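 also: positive B-score marks a calcium rise read as TRPC4 activation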
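system = HEK293 cells stably co-expressing mouse TRPC4beta and mu-opioid receptor | schedule = Fluo4 dye loading 45 min at room temperature, 110 s recording | measure = B-scored integrated calcium fluorescence ratio | signal = Fluo4 calcium-sensitive dye fluorescence, kinetic, 1 Hz baseline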
TRPC4 sel inh 2 – second check of whether TRPC6 inhibitors also affect mouse TRPC4 | shares compounds with TRPC6 inhibitor | HEK293 TRPC4/MOR, membrane potential dye fluorescence; channel activated by saturating DAMGO dose | inhibition, % at 10 µM | 920 compounds, 42% hits;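 active = compounds whose fluorescence signal differed from control wells by over 3 SD, either direction, in both duplicate plates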
TRPC4 spec – selectivity of TRPC6 inhibitors: effect on mouse TRPC4 | AID 2777 | shares compounds with TRPC6 inhibitor | 920 compounds, 61% hits | HEK293 TRPC4/mu-opioid, membrane potential fluorescence | activity change, negative = inhibition, % at 10 µM;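 active = rise or fall in signal beyond 3 SD of buffer-only wells in both replicate plates, either sign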;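 also: integrated kinetic ratio of fluorescence range over baseline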
HEK293 MPD ctr 2-1 – second check of TRPC6 inhibitor effects in parental HEK293 cells; shares compounds with TRPC6 inhibitor; 920 compounds, 31% hits; parental HEK293 membrane potential dye fluorescence; maximal acetylcholine challenge after compound addition; signal change vs control, % at 10 µM; AID 2779;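 active = membrane potential signal moving either way by over 3 SD of the maximum-effect control, in both duplicate plates, meaning non-specific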
HEK293 MPD ctr-1 – parental HEK293 nonspecific activity of TRPC6 inhibitors | shares compounds with TRPC6 inhibitor | membrane potential signal change, % at 10 µM | parental HEK293 membrane potential dye fluorescence | AID 2780 | 920 compounds, 60% hits;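 active = membrane potential signal shifting up or down by more than 3 SD of buffer-only wells, on both duplicate plates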
HEK293 MPD ctr-2 – counter-screen for TRPC6 modulators: effect in parental HEK293 cells | membrane potential dye fluorescence | 2,400 compounds, 51% hits | AID 488924 | membrane potential signal change, % at 10 µM | shares compounds with TRPC6 inhibitor;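 active = membrane potential signal moves up or down beyond 5 SD from buffer-only wells, on both duplicate plates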
HEK293 MPD ctr 2-2 – second counter-screen for TRPC6 modulators: effect in parental HEK293 cells | membrane potential dye fluorescence; after compound, maximal acetylcholine stimulation | shares compounds with TRPC6 inhibitor | 2,400 compounds, 14% hits | inhibition, % at 10 µM;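 active = membrane potential signal drops by more than 5 SD from the mean control signal, in both duplicate plates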;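 also: plate controls were acetylcholine ECmax control wells for no effect and buffer only wells for full effect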
TRPC4/MOR mod – mouse TRPC4 off-target activity of TRPC6 modulators | shares compounds with TRPC6 inhibitor | HEK293 TRPC4/mu-opioid, membrane potential fluorescence | percent change from control (negative = decrease, positive = increase), % at 10 µM | 2,400 compounds, 69% hits | AID 488927;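 active = membrane potential signal moved up or down beyond 5 SD of buffer control wells, in both duplicate plates, actives on both sides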;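 also: plate controls were assay buffer wells for no effect and DAMGO maximal-effect wells for full effect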
TRPC4 ctr inh 2 – mouse TRPC4 off-target activity of TRPC6 modulators, second screen | inhibition, % at 10 µM | HEK293 TRPC4/mu-opioid, membrane potential dye fluorescence; stimulated with maximal-effect DAMGO | AID 488928 | shares compounds with TRPC6 inhibitor | 2,400 compounds, 55% hits;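 active = drop in membrane potential signal beyond 5 SD of the control wells in both duplicate plates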;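 also: TRPC4 counter screen for TRPC6 hits run under conditions tuned for TRPC6 not TRPC4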
TRPC6 block conf – confirmation of mouse TRPC6 inhibitors. shares compounds with TRPC6 inhibitor. HEK293-TRPC6, membrane potential dye, ACh-evoked depolarization. inhibition, % at 10 µM. 3,300 compounds, 43% hits;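 active = fluorescence ratio falls more than 5 SD below the full-stimulation control mean, in both duplicate runs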;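 also: integrated fluorescence ratio of peak minus minimum over baseline after agonist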
TRPC6 act confirm – confirmation of mouse TRPC6 activators; shares compounds with TRPC6 inhibitor; 2,800 compounds, 11% hits; AID 488961; activation, % at 10 µM; HEK293-TRPC6 membrane potential dye fluorescence, FDSS;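 active = ratio signal rise beyond 5 SD above unstimulated control wells' mean, seen in both duplicate runs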;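 also: plate controls were buffer EC0 wells for no effect and acetylcholine ECmax response for full effect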
Numbers without * were called inactive; i = inactive; x = not tested or not shown.

SMILES | TRPC4 potent | TRPC6 act | TRPC4 block | TRPC6 inhibitor | TRPC4 agonist | HEK293 MPD ctr-2 | HEK293 MPD ctr 2-2 | TRPC4/MOR mod | TRPC4 ctr inh 2 | TRPC6 block conf | TRPC6 act confirm | others
CCCN1CCC[C@@H]2Cc3[nH]ncc3C[C@H]21 | i | i | i | i | i | x | x | x | x | x | x
C[C@]12CCC(=O)C=C1CC[C@@H]1[C@@H]2C(=O)C[C@]2(C)C(=O)CC[C@@H]12 | i | i | i | i | i | x | x | x | x | x | x
COCCCN1Cc2ccccc2C1=N | i | i | i | i | i | x | x | x | x | x | x
Cc1ccc(-c2nc3ccccc3c(=O)n2-c2cc(C)ccn2)cc1 | i | i | i | i | i | x | x | x | x | x | x
Cc1c(C(=O)c2cccc3ccccc23)c2cccc3c2n1[C@H](CN1CCOCC1)CO3 | i | i | i | i | i | x | x | x | x | x | x
CCCn1ncc(CN2CCCC(C(=O)c3cccc(OC)c3)C2)c1C (stereo not drawn) | i | i | i | -5.92* | i | 124.5%* | i | 28.5%* | i | 50.0%* | x
C=Cn1ccnc1P(=S)(c1ccc(Cl)cc1)c1nccn1C=C | i | i | i | i | i | x | x | x | x | x | x
Cc1ccc(CN2C3CCCC2CC(NC(=O)Nc2cccc(F)c2)C3)cc1 (stereo not drawn) | i | i | i | -6.49* | 53* | i | i | 26.5%* | 95.5%* | 49.0%* | x
Clc1ccc2[nH]c3c(c2c1)CCNC3 | i | i | i | -5.3* | i | i | i | i | 35.0%* | i | i
Fc1ccc(C[n+]2c(-c3ccccc3)cc(-c3ccccc3)cc2-c2ccccc2)cc1 | i | i | i | -6.91* | i | x | x | x | x | 56.4%* | i | TRPC4 sel inh 2=75.0%*;TRPC4 spec=4.2%*;HEK293 MPD ctr 2-1=232.5%*;HEK293 MPD ctr-1=3.5%*
CCCCc1ccc2[nH]cc(CCN)c2c1 | i | i | i | -5.19* | i | i | i | i | 47.0%* | 50.5%* | i
Cc1cc(C)[n+](CCCC[n+]2c(C)cc(C)cc2C)c(C)c1 | i | i | i | -8.89* | i | -437.5%* | 98.5%* | -70.5%* | 59.0%* | 66.0%* | i
Cc1cc(C(=O)CS(=O)(=O)c2ccccc2)cc(C)c1OC(=O)N(C)C | i | i | i | i | i | x | x | x | x | x | x
CC[n+]1c(/C=C/N(C)c2ccccc2)sc2ccc(Cl)cc21 | i | i | i | -6.28* | i | i | 95.5%* | i | 35.5%* | 46.0%* | i
